Our source for the Activity and IC50 values is ChEMBL document CHEMBL4130355, “Development of a series of novel 4-anlinoquinazoline derivatives possessing quinazoline skeleton: Design, synthesis, EGFR kinase inhibitory efficacy, and evaluation of anticancer activities in vitro” (Eur J Med Chem, 2017).

Experiment [1] concerns HepG2. Description: Cytotoxicity against human HepG2 cells at 5 uM after 48 hrs by LDH release assay (reference value: 100%). Type of experiment: functional. A digest of the protocol:
(§1)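 HepG2 seeded at 1.0 × 10^5 cells/well, grown 24 h at 37 °C in 5% CO2, then dosed for 48 h. LDH in supernatant read on plate reader per kit. Maximal release (100% cytotoxicity) came from lysis with 2% (V/V) lysate for 1 h at 37 °C; medium-only cells served as natural release. Triplicate, three independent runs.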
In general terms: LDH leaks from cells whose membrane has failed.

In experiment [2] the test system is HepG2. Briefly: Cytotoxicity against human HepG2 cells at 40 uM after 48 hrs by LDH release assay (reference value: 100%). The format is functional. A digest of the protocol: as §1
In experiment [3] the test system is HepG2. Description: Cytotoxicity against human HepG2 cells at 20 uM after 48 hrs by LDH release assay (reference value: 100%). The format is functional. The method in brief: (§2)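 LDH release. HepG2 cells at 1.0 × 10^5/well were incubated 24 h at 37 °C, then treated at 2.5–40 µM for 48 h. Cells lysed with 2% lysate for 1 h gave the full-release (100%) reference; medium-only cells were the low control. LDH in the supernatant was measured per kit. Triplicates, three independent repeats.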

Experiment [4] deals with HepG2. Briefly: Cytotoxicity against human HepG2 cells at 2.5 uM after 48 hrs by LDH release assay (reference value: 100%). The format is functional. A digest of the protocol: as §2
Experiment [5] deals with HepG2. Briefly: Cytotoxicity against human HepG2 cells at 10 uM after 48 hrs by LDH release assay (reference value: 100%). The format is functional. A digest of the protocol: as §2
A further experiment concerns A549. Briefly: Antiproliferative activity against human A549 cells after 72 hrs by MTT assay. Type of experiment: functional, cell-based. As to conditions: A549, 72 h. For orientation: Tetrazolium assays rely on reduction of a dye to a coloured formazan, in cell work by metabolically active cells.
The test system of experiment [6] is HepG2. Briefly: Antiproliferative activity against human HepG2 cells after 72 hrs by MTT assay. The format is functional, cell-based. The following applies: HepG2, 72 h.
The next experiment relates to SH-SY5Y. Description: Antiproliferative activity against human SH-SY5Y cells after 72 hrs by MTT assay. Type of experiment: functional, cell-based.
Another experiment deals with DU-145. Briefly: Antiproliferative activity against human DU145 cells after 72 hrs by MTT assay. The format is functional, cell-based. The following applies: DU-145, 72 h.
The next experiment has as its system MCF7. Description: Antiproliferative activity against human MCF7 cells after 72 hrs by MTT assay. The format is functional, cell-based. The following applies: MCF7, 72 h.

Bounds are passed on as bounds.

Take `COc1cc2ncnc(Nc3ccc(F)c(Cl)c3)c2cc1OCCCN1CCOCC1` [GEFITINIB]: the Activity was 48.69% with HepG2 [1]; 47.62% with HepG2 [2]; 45.24% in the experiment on HepG2 [3]; 42.08% with HepG2 [4]; 45.36% with HepG2 [5].
Consider `CCN1CCN(CCCOc2cc3ncnc(Nc4ccc(C#N)cc4)c3cc2OC)CC1`, for which the IC50 (usually the concentration that inhibits the measured activity by half) in the experiment on A549 worked out at 16 µM; with HepG2 [6], 9.58 µM; in the experiment with SH-SY5Y, 5.44 µM; in the experiment with DU-145, 34.4 µM; in the experiment with MCF7, 29.9 µM.
For `COc1cc2c(Nc3ccccc3C#N)ncnc2cc1OCCCN1CCN(C)CC1`, in that order: 23.4 µM, 26.4 µM, 32.4 µM, 19.4 µM and 17.8 µM.
For `COc1cc2c(Nc3ccc(C#N)cc3)ncnc2cc1OCCCN1CCC(N2CCCCC2)CC1`, in that order: 30.7 µM, 8.84 µM, 9.81 µM, 15.6 µM and 19.6 µM.
Take `COc1cc2c(Nc3ccc(C#N)cc3)ncnc2cc1OCCCN1CCCC1`: the IC50 is 21.8 µM with A549; 20.9 µM in the experiment with HepG2 [6]; 8.08 µM with SH-SY5Y; 14.4 µM in the experiment with DU-145; 16.2 µM in the experiment on MCF7.
For `COc1cc2c(Nc3ccc(C#N)cc3)ncnc2cc1OCCCN1CCC(C)CC1`, in that order: 32.3 µM, 32.1 µM, 7.9 µM, 16.6 µM and 43.1 µM.
On to `COc1cc2c(Nc3ccc(C#N)cc3)ncnc2cc1OCCCN1CCC(N(C)C)CC1`, for which the 50% inhibitory concentration (IC50) was determined as 42.4 µM in the experiment on A549; 33.6 µM with HepG2 [6]; 24.3 µM in the experiment with SH-SY5Y; 28.3 µM with DU-145; 31 µM with MCF7.
For `COc1cc2c(Nc3cccc(C#N)c3)ncnc2cc1OCCCN1CCC(C)CC1` the same measures were 18.7 µM, 18.2 µM, 7.33 µM, 17.7 µM and 24.4 µM.
For `COc1cc2c(Nc3ccc(C#N)cc3)ncnc2cc1OCCCN1CCN(C)CC1`, in that order: 48.8 µM, 13.8 µM, 13 µM, 46.5 µM and 71.1 µM.
For `CCN1CCN(CCCOc2cc3ncnc(Nc4ccccc4C#N)c3cc2OC)CC1` the same measures were 6.91 µM, 2.11 µM, 12.6 µM, 5.87 µM and 9.07 µM.
With `CCN(CC)CCCOc1cc2ncnc(Nc3ccc(C#N)cc3)c2cc1OC`, the half-inhibitory concentration (IC50) was 50.6 µM with A549; 59.4 µM with HepG2 [6]; over 100 µM in the experiment on SH-SY5Y; 68.9 µM in the experiment with DU-145; over 100 µM in the experiment on MCF7.
In the case of `COc1cc2c(Nc3ccc(C#N)cc3)ncnc2cc1OCCCN(CCO)Cc1ccccc1`, the IC50 in the experiment on A549 is 47.4 µM; with HepG2 [6], over 100 µM; in the experiment on SH-SY5Y, over 100 µM; in the experiment on DU-145 it was over 100 µM; in the experiment on MCF7, over 100 µM.
With `COc1cc2c(Nc3ccc(C#N)cc3)ncnc2cc1OCCCN1CCC(O)CC1`, the IC50 in the experiment on A549 is 29.9 µM; with HepG2 [6], 67.9 µM; with SH-SY5Y, over 100 µM; in the experiment on DU-145, 74.9 µM; in the experiment with MCF7, over 100 µM.
For `COc1cc2c(Nc3cccc(C#N)c3)ncnc2cc1OCCCN1CCN(C)CC1`, the IC50 is 27.7 µM in the experiment with A549; 18.3 µM in the experiment with HepG2 [6]; 6.89 µM in the experiment on SH-SY5Y; 12.1 µM in the experiment with DU-145; 23.1 µM in the experiment on MCF7.
Turning to `COc1cc2c(Nc3ccc(C#N)cc3)ncnc2cc1OCCCN1CCN(c2ccncc2)CC1`, the IC50 amounted to 25.4 µM in the experiment on A549; 12.6 µM with HepG2 [6]; 31.6 µM with SH-SY5Y; 22.9 µM in the experiment with DU-145; 22.9 µM with MCF7.
Consider `COc1cc2c(Nc3ccccc3C#N)ncnc2cc1OCCCN1CCCC1`, for which the IC50 came out at 21.8 µM in the experiment with A549; 24.5 µM with HepG2 [6]; 28.9 µM in the experiment with SH-SY5Y; 18.7 µM in the experiment with DU-145; 16.2 µM in the experiment with MCF7.
For `COc1cc2c(Nc3ccc(C#N)cc3)ncnc2cc1OCCCN1CCN(CCO)CC1`, the IC50 in the experiment on A549 is 9.82 µM; in the experiment on HepG2 [6], 28.1 µM; in the experiment with SH-SY5Y, 36.8 µM; in the experiment with DU-145, 29.3 µM; with MCF7, 25.2 µM.
For `CCN1CCN(CCCOc2cc3ncnc(Nc4cccc(C#N)c4)c3cc2OC)CC1` the same measures were 18.7 µM, 13.7 µM, 6.27 µM, 18.2 µM and 19.9 µM.
For `COc1cc2c(Nc3ccc(C#N)cc3)ncnc2cc1OCCCN1CCc2ccccc2C1` the same measures were over 100 µM, over 100 µM, over 100 µM, over 100 µM and over 100 µM.
For `COc1cc2c(Nc3ccc(C#N)cc3)ncnc2cc1OCCCN(CCO)CCO` the same measures were 26.1 µM, 40.3 µM, 48.1 µM, 20.2 µM and 36.8 µM.
As to `CCOC(=O)C1CCN(CCCOc2cc3ncnc(Nc4ccc(C#N)cc4)c3cc2OC)CC1`, the IC50 turned out to be 89.9 µM with A549; 57.7 µM in the experiment on HepG2 [6]; 47.2 µM in the experiment on SH-SY5Y; 52.3 µM in the experiment with DU-145; 34.9 µM in the experiment with MCF7.
For `COc1cc2c(Nc3ccc(C#N)cc3)ncnc2cc1OCCCN(C)C`, the IC50 is 60.5 µM in the experiment with A549; over 100 µM with HepG2 [6]; 34.9 µM in the experiment on SH-SY5Y; 35.2 µM with DU-145; 45 µM in the experiment with MCF7.
For `COc1cc2c(Nc3ccc(C#N)cc3)ncnc2cc1OCCCN1CCC(CO)CC1`, in that order: over 100 µM, 61.8 µM, 21.6 µM, 53.2 µM and 35.1 µM.
For `COc1cc2c(Nc3cccc(C#N)c3)ncnc2cc1OCCCN1CCCC1`, in that order: 39.9 µM, 18.2 µM, 10.6 µM, 19.1 µM and 33.9 µM.
For `COc1cc2c(Nc3cccc(C#N)c3)ncnc2cc1OCCCN1CCCCC1`, in that order: 37 µM, 29.5 µM, 11.2 µM, 29.1 µM and 44.8 µM.
Consider `COc1cc2c(Nc3ccc(C#N)cc3)ncnc2cc1OCCCN(C)CCO`, for which the IC50 was 29 µM with A549; 45.2 µM in the experiment with HepG2 [6]; 83.7 µM in the experiment with SH-SY5Y; 17.4 µM in the experiment on DU-145; 41.4 µM with MCF7.
For `COc1cc2c(Nc3ccc(C#N)cc3)ncnc2cc1OCCCN1CCCCC1`, in that order: 23.5 µM, 20.7 µM, 18.8 µM, 24.4 µM and 35.1 µM.
For `COc1cc2c(Nc3ccc(C#N)cc3)ncnc2cc1OCCCN1CCOCC1`, in that order: 59.4 µM, 0.77 µM, over 100 µM, 98.2 µM and over 100 µM.
Turning to `COc1cc2c(Nc3cccc(C#N)c3)ncnc2cc1OCCCN1CCOCC1`, the IC50 was 65.5 µM with A549; 1.89 µM in the experiment with HepG2 [6]; over 100 µM in the experiment with SH-SY5Y; 77.8 µM in the experiment on DU-145; over 100 µM in the experiment on MCF7.
For `COc1cc2c(Nc3ccccc3C#N)ncnc2cc1OCCCN1CCOCC1`, the IC50 was 46.8 µM in the experiment on A549; 3.68 µM in the experiment with HepG2 [6]; over 100 µM in the experiment on SH-SY5Y; 68.5 µM in the experiment with DU-145; 98.4 µM in the experiment with MCF7.
For `COc1cc2c(Nc3ccccc3C#N)ncnc2cc1OCCCN1CCC(C)CC1` the same measures were 22.7 µM, 4.03 µM, 29 µM, 11.9 µM and 31.9 µM.
For `COc1cc2c(Nc3ccc(C#N)cc3)ncnc2cc1OCCCN(C)Cc1ccccc1`, in that order: over 100 µM, over 100 µM, over 100 µM, over 100 µM and over 100 µM.
For `COc1cc2c(Nc3ccccc3C#N)ncnc2cc1OCCCN1CCCCC1` the same measures were 14.7 µM, 14.2 µM, 13.4 µM, 15.3 µM and 15.2 µM.
With `COc1cc2c(Nc3ccc(C#N)cc3)ncnc2cc1OCCCN1CCCCC1CCO` (stereo not given), the IC50 in the experiment on A549, with HepG2 [6], with SH-SY5Y, in the experiment on DU-145 and in the experiment with MCF7 was over 100 µM throughout.
